Measurements: ChEMBL document CHEMBL4616646, “Synthesis and Cytotoxicity Studies of Stilbene Long-Chain Fatty Acid Conjugates” (J Nat Prod, 2020)

Columns and labels:
HEK293 = assay: Cytotoxicity against HEK293 cells after 68 hrs by MTT assay; type: cell-based; conditions: Homo sapiens, HEK293, 68 h
In short: (§1)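 Cells grown in DMEM with 10% FBS and 1% P/S at 37 °C under 5% CO₂, trypsinized and seeded at ~5 × 10⁴ cells per well. Test drugs added after attachment at 0.1 to 100 μM. After 68 h, MTT (4 mg/mL) added for 4 h, supernatant discarded, formazan dissolved in DMSO, absorbance read at 570 nm. IC50 taken as concentration giving ~50% survival; mean ± SD of three independent experiments.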

MCF7 = assay: Cytotoxicity against human MCF7 cells after 68 hrs by MTT assay; type: functional, cell-based; conditions: MCF7, 68 h; in short: as §1
NCI-H460 = assay: Cytotoxicity against human NCI-H460 cells after 68 hrs by MTT assay; type: functional, cell-based; conditions: NCI-H460, 68 h; in short: as §1
KB 3-1 = assay: Cytotoxicity against human KB3-1 cells after 68 hrs by MTT assay; type: functional, cell-based; conditions: KB 3-1, 68 h; in short: as §1

| SMILES | IC50 (HEK293) [µM] | IC50 (MCF7) [µM] | IC50 (NCI-H460) [µM] | IC50 (KB 3-1) [µM] |
| --- | --- | --- | --- | --- |
| CCCCC/C=C\C/C=C\CCCCCCCC(=O)Oc1cc(/C=C\c2cc(OC)c(OC)c(OC)c2)ccc1OC | 0.02 | > 10 | 0.02 | 0.02 |
| CC/C=C\C/C=C\C/C=C\CCCCCCCC(=O)Oc1cc(/C=C\c2cc(OC)c(OC)c(OC)c2)ccc1OC | 0.023 | > 10 | 0.01 | 0.03 |
| CCCCCCCCCCCCCCCCCC(=O)Oc1cc(/C=C\c2cc(OC)c(OC)c(OC)c2)ccc1OC | 0.03 | 0.24 | 0.03 | 0.03 |
| CCCCC/C=C\C/C=C\CCCCCCCC(=O)Oc1cc(/C=C/c2cc(OC)c(OC)c(OC)c2)ccc1OC | 2.6 | > 10 | 2.4 | 4.9 |
| CCCCCCCC/C=C\CCCCCCCC(=O)Oc1cc(/C=C\c2cc(OC)c(OC)c(OC)c2)ccc1OC | 0.03 | > 10 | 0.31 | 0.03 |
| CCCCC/C=C\C/C=C\CCCCCCCC(=O)Oc1ccc(/C=C/c2cc(OC)c(OC)c(OC)c2)cc1OC | > 100 | > 100 | > 100 | > 100 |
| CCCCCCCC/C=C\CCCCCCCC(=O)Oc1ccc(/C=C/c2cc(OC)c(OC)c(OC)c2)cc1OC | > 100 | > 100 | > 100 | > 100 |
| CC/C=C\C/C=C\C/C=C\CCCCCCCC(=O)Oc1cc(/C=C/c2cc(OC)c(OC)c(OC)c2)ccc1OC | 2.4 | > 10 | > 10 | 2.4 |
| CCCCCCCCCCCCCCCCCC(=O)Oc1cc(/C=C/c2cc(OC)c(OC)c(OC)c2)ccc1OC | 2.9 | > 10 | > 10 | > 10 |
| CC/C=C\C/C=C\C/C=C\CCCCCCCC(=O)Oc1ccc(/C=C/c2cc(OC)c(OC)c(OC)c2)cc1OC | > 100 | > 100 | > 100 | > 100 |
| CCCCCCCCCCCCCCCCCC(=O)Oc1ccc(/C=C\c2cc(OC)c(OC)c(OC)c2)cc1OC | 3.9 | 7.7 | > 10 | 3.1 |
| CCCCCCCCCCCCCCCCCC(=O)Oc1ccc(/C=C/c2cc(OC)c(OC)c(OC)c2)cc1OC | > 100 | > 100 | > 100 | > 100 |
| COc1cc2c(c(OC)c1OC)-c1ccc(OC)c(=O)cc1[C@@H](NC(C)=O)CC2 [COLCHICINE] | 0.02 | 0.06 | 0.06 | 0.02 |
| COc1ccc(/C=C\c2cc(OC)c(OC)c(OC)c2)cc1O [COMBRETASTATIN A4] | 0.01 | 0.09 | 0.01 | 0.01 |
| COc1ccc(/C=C/c2cc(OC)c(OC)c(OC)c2)cc1O [E-COMBRETASTATIN A-4] | 0.2 | 0.11 | 0.25 | 0.1 |
